Results on 9 molecules are retold here after ChEMBL document CHEMBL1250496, “Novel 6,12-disubstituted chrysene as potent anticancer agent: synthesis, in vitro and in vivo study” (Eur J Med Chem, 2010).

Data set [1] in a line: Cytotoxicity against human BRO cells after 72 hrs by MTT assay. The class given is functional, cell-based. An outline of the steps: (§1)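 Cells were exposed continuously to drug for 72 h, with dilutions made in RPMI 1640 + 10% FBS and final solvent below 0.625%. Relative growth was read by MTT, and IC50 was reported in μM.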
For data set [2], the system named is HT-29. In words: Cytotoxicity against human HT-29 cells after 72 hrs by MTT assay. The class given is functional, cell-based. An outline of the steps: as §1
The subject of data set [3] is SK-OV-3. In words: Cytotoxicity against human SKOV3 cells after 72 hrs by MTT assay. The class given is functional, cell-based. An outline of the steps:
as §1

Data set [4] has as its system PC-3. Put plainly: Cytotoxicity against human PC3 cells after 72 hrs by MTT assay. The data set is classed as functional, cell-based. An outline of the steps: as §1
In general terms: Formazan colour is commonly taken as a measure of viable cells.

The test system of data set [5] is HL-60. Put plainly: Cytotoxicity against human HL60 cells after 72 hrs by MTT assay. The data set is classed as functional, cell-based. Particulars: HL-60, 72 h. A digest of the protocol: as §1
Data set [6] has as its system P388. In words: Cytotoxicity against mouse P388 cells after 72 hrs by MTT assay. The class given is functional, cell-based. A digest of the protocol:
as §1

Data set [7] concerns MCF7. Put plainly: Cytotoxicity against human MCF7 cells after 72 hrs by MTT assay. The class given is functional, cell-based. An outline of the steps: as §1
Data set [8] relates to SK-OV-3. Put plainly: Antitumor activity against human SKOV3 xenografted in mouse assessed as reduction in tumor volume at 40 mg/kg, ip for 5 days. The data set is classed as functional. Also noted: scale not given: the % may be the effect or the level left. As to conditions: route intraperitoneal. An outline of the steps: (§2)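 Female nu/nu mice, 6-10 weeks old. SKOV-3 cells were harvested at 80% confluence with viability >90% by trypan blue, washed, resuspended in PBS and given i.p. at 0.65 × 10^6 per mouse. Mice were sacrificed at 7 weeks and tumors counted and total volume measured per mouse.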

For data set [9], the system named is SK-OV-3. In words: Antitumor activity against human SKOV3 xenografted in mouse assessed as reduction in tumor number at 40 mg/kg, ip for 5 days. The class given is functional. Also noted: scale not given: the % may be the effect or the level left. Particulars: route intraperitoneal. An outline of the steps: as §2
A general note: A xenograft is tissue or cells of one species grown in another, often human tumour cells in immunodeficient mice.

Data set [10] deals with Mus musculus. In words: Toxicity in mouse assessed as weight loss at 40 mg/kg, ip. As to conditions: in vivo. The data set is classed as organism-based. Also on record: dose 40 mg/kg, route intraperitoneal.

With `CN1CCN(CCCCNc2cc3c4ccccc4c(NCCCCN4CCN(C)CC4)cc3c3ccccc23)CC1`, the IC50 in data set [1] (bro) is 3.8 µM; in [2] (Homo sapiens, HT-29, 72 h), 2.1 µM; in [3] (Homo sapiens, SK-OV-3, 72 h) it was 0.9 µM; in data set [4] (Homo sapiens, PC-3, 72 h) it was 1.2 µM; in data set [5], 0.9 µM; in [6] (p388), 1.7 µM. The molecule also yielded an IC50 in data set [7] (Homo sapiens, MCF7, 72 h) of 1.7 µM.
Turning to `O=C(CCC(=O)N1CCCCC1)Nc1cc2c3ccccc3c(NC(=O)CCC(=O)N3CCCCC3)cc2c2ccccc12`, the IC50 came to 44.3 µM in data set [1] (Homo sapiens, BRO, 72 h); 41.1 µM in data set [2] (Homo sapiens, HT-29, 72 h); 22 µM in data set [3] (Homo sapiens, SK-OV-3, 72 h); 24.4 µM in [4] (Homo sapiens, PC-3, 72 h); 25 µM in data set [5]; 37.8 µM in [6] (Mus musculus, P388, 72 h). The molecule also had a 50% inhibitory concentration (IC50) in data set [7] (Homo sapiens, MCF7, 72 h) of 21 µM.
Turning to `CN1CCN(CCCCNc2cc3c4ccccc4c(NCCCCN4CCN(C)CC4)cc3c3ccccc23)CC1.Cl`, the IC50 in data set [1] (bro) came to 0.6 µM; in data set [2] (ht-29), 1.6 µM; in data set [3] (sk-ov-3) it was 1 µM; in data set [4] (pc-3), 2.1 µM; in [6] (p388) it was 0.8 µM; in data set [7] (mcf7), 1.2 µM. Moreover, the Activity in data set [8] stood at 47%; in [9] it was 35%; in data set [10] it was 5%.
For the molecule `CN1CCN(C(=O)CCC(=O)Nc2cc3c4ccccc4c(NC(=O)CCC(=O)N4CCN(C)CC4)cc3c3ccccc23)CC1`, the IC50 in data set [1] (Homo sapiens, BRO, 72 h) turned out to be 57.3 µM; in data set [2] (Homo sapiens, HT-29, 72 h), 66.6 µM; in data set [3] (Homo sapiens, SK-OV-3, 72 h), 72.2 µM; in [4] (Homo sapiens, PC-3, 72 h), 15.5 µM; in data set [5] it was 42.1 µM; in data set [6] (Mus musculus, P388, 72 h) it was 98 µM. This molecule gave an IC50 in [7] (Homo sapiens, MCF7, 72 h) of 75 µM.
With `c1ccc2c(c1)c(NCCCCN1CCCCC1)cc1c3ccccc3c(NCCCCN3CCCCC3)cc21`, the IC50 in data set [1] (Homo sapiens, BRO, 72 h) amounted to 1.7 µM; in data set [2] (Homo sapiens, HT-29, 72 h) it was 1.2 µM; in data set [3] (Homo sapiens, SK-OV-3, 72 h) it was 1.9 µM; in data set [4] (Homo sapiens, PC-3, 72 h) it was 0.8 µM; in [5] it was 0.8 µM; in data set [6] (Mus musculus, P388, 72 h), 2 µM. The molecule further gave an IC50 in data set [7] (Homo sapiens, MCF7, 72 h) of 1.4 µM.
`CN1CCN(C(=O)CCC(=O)Nc2cc3c4ccccc4ccc3c3ccccc23)CC1`: the half-maximal inhibitory concentration (IC50) in [1] (Homo sapiens, BRO, 72 h) is 41.6 µM; in data set [2] (Homo sapiens, HT-29, 72 h), 9.3 µM; in data set [3] (Homo sapiens, SK-OV-3, 72 h), 11.1 µM; in data set [4] (Homo sapiens, PC-3, 72 h), 18.4 µM; in data set [5], 9.5 µM; in data set [6] (Mus musculus, P388, 72 h), 6 µM. This molecule also yielded an IC50 in data set [7] (Homo sapiens, MCF7, 72 h) of 7.1 µM.
Consider `c1ccc2c(c1)ccc1c3ccccc3c(NCCCCN3CCCCC3)cc21`, for which the IC50 came out at 3.4 µM in [1] (Homo sapiens, BRO, 72 h); 2.4 µM in [2] (Homo sapiens, HT-29, 72 h); 4.4 µM in data set [3] (Homo sapiens, SK-OV-3, 72 h); 3.7 µM in data set [4] (Homo sapiens, PC-3, 72 h); 1.1 µM in data set [5]; 2.2 µM in [6] (Mus musculus, P388, 72 h). This molecule yielded a half-maximal inhibitory concentration (IC50) in [7] (Homo sapiens, MCF7, 72 h) of 2.3 µM.
Turning to `CN1CCN(CCCCNc2cc3c4ccccc4ccc3c3ccccc23)CC1`, the IC50 was determined as 13.9 µM in [1] (Homo sapiens, BRO, 72 h); 14.3 µM in data set [2] (Homo sapiens, HT-29, 72 h); 8.4 µM in data set [3] (Homo sapiens, SK-OV-3, 72 h); 10 µM in data set [4] (Homo sapiens, PC-3, 72 h); 5.3 µM in data set [5]; 19.5 µM in data set [6] (Mus musculus, P388, 72 h). Moreover, in data set [7] (Homo sapiens, MCF7, 72 h), the IC50 stood at 6.4 µM.
With `O=C(CCC(=O)N1CCCCC1)Nc1cc2c3ccccc3ccc2c2ccccc12`, the IC50 in [1] (Homo sapiens, BRO, 72 h) was greater than 100 µM; in data set [2] (Homo sapiens, HT-29, 72 h) it was 33.3 µM; in [3] (Homo sapiens, SK-OV-3, 72 h), 21 µM; in [4] (Homo sapiens, PC-3, 72 h), 50.4 µM; in [5], 18.8 µM; in data set [7] (Homo sapiens, MCF7, 72 h) it was 24.5 µM.

Broadly, the IC50 is the concentration that inhibits the measured activity by half.
